The source made the active and inactive calls.
Assays:
Canis familiaris [1] = experiment: Antiarrhythmic property A-V nodal conduction time(post drug) is compared to lidocaine(2) using doses(3 and 6 mg/kg); assay type: functional, Canis lupus familiaris, Heart
Outline: (§1)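 Mongrel dogs (about 12–25 kg), 1–4 days after coronary occlusion infarction, under sodium pentobarbital (~30 mg/kg) with 12-lead ECG monitoring. Agents and lidocaine were given iv at 3 and 6 mg/kg. Programmed ventricular stimulation was applied at baseline, about 2–5 min after each dose, and at 30 min. SVT was defined as ≥250 beats/min lasting ≥30 s. Pre means drug-free; post means after dosing.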

Canis familiaris [2] = experiment: Antiarrhythmic property is compared to lidocaine(2) using doses(3 and 6 mg/kg). Time required for the ventricular myocardium to undergo depolarization and repolarization ((post drug); assay type: functional, Canis lupus familiaris; outline: as §1
Canis familiaris [3] = experiment: Antiarrhythmic property is compared to lidocaine(2) using doses(3 and 6 mg/kg). Time required for the ventricular myocardium to undergo depolarization and repolarization (drug free); assay type: functional, Canis lupus familiaris; outline: as §1
Canis familiaris [4] = experiment: Antiarrhythmic property A-V nodal conduction time(drug free) is compared to lidocaine(2) using doses(3 and 6 mg/kg); assay type: functional, Canis lupus familiaris, Heart; outline: as §1
Canis familiaris [5] = experiment: Antiarrhythmic property Heart rate (drug free) is compared to Lidocaine using doses (3 and 6 mg/kg).; assay type: functional, Canis lupus familiaris
Outline: (§2)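 Mongrel dogs (~12–25 kg), 1–4 days after coronary occlusion leaving a surviving epicardial rim, anesthetized with sodium pentobarbital (~30 mg/kg). 12-lead ECG monitored throughout. Agent given iv at 3 and 6 mg/kg. Parameters recorded before (drug free) and after dosing. Programmed electrical stimulation tested SVT inducibility (≥250 beats/min, ≥30 s) at baseline, ~2–5 min after each dose, and at 30 min.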

Canis familiaris [6] = experiment: Antiarrhythmic property Heart rate (post drug) is compared to Lidocaine using doses(3 and 6 mg/kg). system.; assay type: functional, Canis lupus familiaris; outline: as §2
Canis familiaris [7] = experiment: Antiarrhythmic property Mean blood pressure (drug free) is compared to Lidocaine using doses(3 and 6 mg/kg).; assay type: functional, Canis lupus familiaris; outline: as §2
Canis familiaris [8] = experiment: Antiarrhythmic property Mean blood pressure(post drug) is compared to Lidocaine using doses(3 and 6 mg/kg); assay type: functional, Canis lupus familiaris; outline: as §2
Canis familiaris [9] = experiment: (§3) Antiarrhythmic property His-Purkinje conduction time(post drug) is compared to lidocaine(2) using doses(3 and 6 mg/kg); assay type: functional, Canis lupus familiaris, His-Purkinje system; outline: as §1
Canis familiaris [10] = experiment: Antiarrhythmic property His-Purkinje conduction time(drug free) is compared to lidocaine(2) using doses(3 and 6 mg/kg); assay type: functional, Canis lupus familiaris, His-Purkinje system; outline: as §1
Canis familiaris [11] = experiment: (§4) Antiarrhythmic property ventricular effective refractory period(drug free) is compared to lidocaine(2) using doses(3 and 6 mg/kg); assay type: functional, Canis lupus familiaris, Heart; outline: as §2
Canis familiaris [12] = experiment: Antiarrhythmic property Nonsustained ventricular tachycardia is compared to lidocaine(2) using dose of (3 and 6 mg/kg); assay type: functional, Canis lupus familiaris, Heart; outline: as §1
Canis familiaris [13] = experiment: Tested for antiarrhythmic property by measuring ability to decrease heart rate(drug free) is compared to Lidocaine using doses (3 and 6 mg/kg).; assay type: functional, Canis lupus familiaris; outline: as §1
Canis familiaris [14] = experiment: Tested for antiarrhythmic property by measuring ability to decrease heart rate(post drug) is compared to Lidocaine using doses(3 and 6 mg/kg).; assay type: functional, Canis lupus familiaris; outline: as §1
Canis familiaris [15] = experiment: Tested for antiarrhythmic property by measuring ability to decrease Mean blood pressure (drug free) is compared to Lidocaine using doses(3 and 6 mg/kg).; assay type: functional, Canis lupus familiaris; outline: as §1
Canis familiaris [16] = experiment: Tested for antiarrhythmic property by measuring ability to decrease Mean blood pressure (post drug) is compared to Lidocaine using doses(3 and 6 mg/kg); assay type: functional, Canis lupus familiaris; outline: as §1
Canis familiaris [17] = experiment: Tested for antiarrhythmic property by measuring ability to decrease Mean blood pressure(post drug) is compared to Lidocaine using doses(3 and 6 mg/kg); assay type: functional, Canis lupus familiaris; outline: as §1
Canis familiaris [18] = experiment: as §3; assay type: functional, Canis lupus familiaris, His-Purkinje system; outline: as §1; remark: listed apart in the source
Canis familiaris [19] = experiment: as §4; assay type: functional, Canis lupus familiaris, Heart; outline: as §1; remark: listed apart in the source
Canis familiaris [20] = experiment: Antiarrhythmic property ventricular effective refractory period(post drug) is compared to lidocaine(2) using doses(3 and 6 mg/kg); assay type: functional, Canis lupus familiaris, Heart; outline: as §1
Canis familiaris [21] = experiment: (§5) Antiarrhythmic properties are compared to lidocaine(2) using doses(3 and 6 mg/kg) measures His-Purkinje conduction time(drug free); No effect; assay type: functional, organism-based; design: dose 6 mg/kg; settings: Canis lupus familiaris; His-Purkinje system; outline: as §1
Canis familiaris [22] = experiment: Antiarrhythmic property A-V nodal conduction time(drug free) is compared to lidocaine(2) using doses(3 and 6 mg/kg); No effect; assay type: functional, organism-based; design: dose 6 mg/kg; settings: Canis lupus familiaris; Heart; outline: as §1
Canis familiaris [23] = experiment: Antiarrhythmic property A-V nodal conduction time(post drug) is compared to lidocaine(2) using dose (3 and 6 mg/kg); No effect; assay type: functional, organism-based; design: dose 6 mg/kg; settings: Canis lupus familiaris; Heart; outline: as §1
Canis familiaris [24] = experiment: Antiarrhythmic properties are compared to lidocaine(2) using doses(3 and 6 mg/kg). Time required for the ventricular myocardium to undergo depolarization and repolarization ((post drug); No effect; assay type: functional, organism-based; design: dose 6 mg/kg; settings: Canis lupus familiaris; outline: as §1
Canis familiaris [25] = experiment: Antiarrhythmic properties are compared to lidocaine(2) using doses(3 and 6 mg/kg). Time required for the ventricular myocardium to undergo depolarization and repolarization (drug free); No effect; assay type: functional, organism-based; design: dose 6 mg/kg; settings: Canis lupus familiaris; outline: as §1
Canis familiaris [26] = experiment: Antiarrhythmic properties are compared to lidocaine(2) using doses(3 and 6 mg/kg). Tested for time required for the ventricular myocardium to undergo depolarization and repolarization ((post drug); No effect; assay type: functional, organism-based; design: dose 6 mg/kg; settings: Canis lupus familiaris; outline: as §1
Canis familiaris [27] = experiment: Antiarrhythmic properties are compared to lidocaine(2) using doses(3 and 6 mg/kg).Tested for time required for the ventricular myocardium to undergo depolarization and repolarization (drug free); No effect; assay type: functional, organism-based; design: dose 6 mg/kg; settings: Canis lupus familiaris; outline: as §1
Canis familiaris [28] = experiment: as §5; assay type: functional, organism-based; design: dose 6 mg/kg; settings: Canis lupus familiaris; His-Purkinje system; outline: as §1; remark: listed apart in the source
Canis familiaris [29] = experiment: Antiarrhythmic properties are compared to lidocaine(2) using doses(3 and 6 mg/kg) measures His-Purkinje conduction time(post drug); No effect; assay type: functional, organism-based; design: dose 6 mg/kg; settings: Canis lupus familiaris; His-Purkinje system; outline: as §1
Canis familiaris [30] = experiment: Antiarrhythmic properties are compared to lidocaine(2) using doses(3 and 6 mg/kg) ventricular effective refractory period(post drug); No effect; assay type: functional, organism-based; design: dose 6 mg/kg; settings: Canis lupus familiaris; Heart; outline: as §1
Canis familiaris [31] = experiment: Antiarrhythmic properties are compared to lidocaine(2) using doses(3 and 6 mg/kg) ventricular effective refractory period(drug free); No effect; assay type: functional, organism-based; design: dose 6 mg/kg; settings: Canis lupus familiaris; Heart; outline: as §1
Canis familiaris [32] = experiment: Antiarrhythmic property A-V nodal conduction time(post drug) is compared to lidocaine(2) using dose (3 and 6 mg/kg); assay type: functional, Canis lupus familiaris, Heart; outline: as §1
Canis familiaris [33] = experiment: Tested for antiarrhythmic property by measuring ability to decrease heart rate (drug free) is compared to Lidocaine using doses (3 and 6 mg/kg).; assay type: functional, Canis lupus familiaris; outline: as §1
Canis familiaris [34] = experiment: Antiarrhythmic property His-Purkinje conduction time(drug free) is compared to lidocaine(2) using doses(3 and 6 mg/kg); No effect; assay type: functional, organism-based; design: dose 6 mg/kg; settings: Canis lupus familiaris; His-Purkinje system; outline: as §1
Canis familiaris [35] = experiment: Antiarrhythmic property His-Purkinje conduction time(post drug) is compared to lidocaine(2) using doses(3 and 6 mg/kg); No effect; assay type: functional, organism-based; design: dose 6 mg/kg; settings: Canis lupus familiaris; His-Purkinje system; outline: as §1

Structure (SMILES)	AH interval (Canis familiaris [1]) [ms]	QT (Canis familiaris [2]) [ms]	QT (Canis familiaris [3]) [ms]	AH interval (Canis familiaris [4]) [ms]	VERP (Canis familiaris [12]) [ms]	HR (Canis familiaris [13]) [beats min-1]	HR (Canis familiaris [14]) [beats min-1]	MBP (Canis familiaris [15]) [mmHg]	MBP (Canis familiaris [16]) [mmHg]	MBP (Canis familiaris [17]) [mmHg]	VERP (Canis familiaris [19]) [ms]	VERP (Canis familiaris [20]) [ms]	further results
CC(C)N1CC2CN(C(C)C)CC(C1)C21SCCS1	75	270	236	56	180								HR (Canis familiaris [5]): 154 beats min-1; HR (Canis familiaris [6]): 105 beats min-1; MBP (Canis familiaris [7]): 61 mmHg; MBP (Canis familiaris [8]): 76 mmHg; HV interval (Canis familiaris [9]): 40 ms; HV interval (Canis familiaris [10]): 30 ms; VERP (Canis familiaris [11]): 140 ms
CC(C)N1CC2CC(CN(C(=O)c3ccc(NS(C)(=O)=O)cc3)C2)C1.Cl						150	150	95	95				NSVT (Canis familiaris [12]): 6 mg/kg
CC(C)N1CC2CC(CN(C(=O)c3ccc(-n4ccnc4)cc3)C2)C1	66	288	196	57		148	110	94		84	144	187	HV interval (Canis familiaris [10]): 32 ms; HV interval (Canis familiaris [18]): 37 ms
CC(C)N1CC2CC(CN(C(=O)c3ccc([N+](=O)[O-])cc3)C2)C1.Cl	75	260	220	60		130	100	95		75	160	230	NSVT (Canis familiaris [19]): 6 mg/kg
CC(C)N1CC2CC(CN(C(=O)c3ccc(NS(C)(=O)=O)cc3)C2)C1													HV interval (Canis familiaris [21]): inactive; AH interval (Canis familiaris [22]): inactive; NE (Canis familiaris [22]): inactive; AH interval (Canis familiaris [23]): inactive; OT (Canis familiaris [24]): inactive; OT (Canis familiaris [25]): inactive; OT interval (Canis familiaris [26]): inactive; OT interval (Canis familiaris [27]): inactive; HV interval (Canis familiaris [28]): inactive; HV interval (Canis familiaris [29]): inactive; VERP (Canis familiaris [30]): inactive; HV interval (Canis familiaris [31]): inactive; VERP (Canis familiaris [31]): inactive
O=C(c1ccc(Cl)cc1)N1CC2CC(CN(CC3CC3)C2)C1		250	215	60	220		105	88	98		170		AH interval (Canis familiaris [32]): 68 ms; HR (Canis familiaris [33]): 125 beats min-1; HV interval (Canis familiaris [34]): inactive; HV interval (Canis familiaris [35]): inactive
O=C(c1ccccc1)N1CC2CC(CN(CC3CC3)C2)C1				65	190		111	92	83		170		AH interval (Canis familiaris [32]): 70 ms; HR (Canis familiaris [33]): 120 beats min-1; QT interval (Canis familiaris [24]): inactive; QT interval (Canis familiaris [25]): inactive; HV interval (Canis familiaris [28]): inactive; HV interval (Canis familiaris [35]): inactive
CC(C)N1CC2CC(CN(C(=O)c3ccc(N)cc3)C2)C1.Cl.Cl	65	220	210	55		130	115	100		77		220	NSVT (Canis familiaris [19]): 6 mg/kg
